ChEMBL document CHEMBL1131198, “From micromolar to nanomolar affinity: a systematic approach to identify the binding site of CGRP at the human calcitonin gene-related peptide 1 receptor” (J Med Chem, 1998)
Numbered stars: 1 amine (or outer) side, 2 acyl side, 3 side chain; on linkers, the order of the positions; unused ones are H or OH. Square brackets hold non-standard residues; d marks the D form. Peptide text beside a SMILES is read from it. X1 = O=C(C1(c2ccccc2)CC1CN[*:1])[*:2]; Hyp = O=C(O)[C@@H]1C[C@@H](O)CN1; Tic = O=C(O)[C@@H]1Cc2ccccc2CN1; X2 = O=C(C1CC1CN[*:1])[*:2]; Aib = CC(C)(N)C(=O)O

Each compound was assayed against Calcitonin gene-related peptide type 1 receptor (Homo sapiens, UniProt O60894+Q16602) (assay: (§1) CGRP1 receptor affinity on human neuroblastoma cells SK-N-MC, which selectively express the human CGRP1 receptor.).
Procedure, shortened: (§2)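 SK-N-MC membranes (cells grown in DMEM, detached with PBS/0.02% EDTA, homogenized, pellet in Tris buffer pH 7.40 with 1% BSA, 0.1% bacitracin, stored -80 °C) diluted 1:10 in assay buffer (50 mM Tris, 150 mM NaCl, 5 mM MgCl2, 1 mM EDTA, pH 7.40).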

Calcitonin gene-related peptide type 1 receptor (Homo sapiens, UniProt O60894+Q16602), sequence (Q16602 whole entry, one chain of several): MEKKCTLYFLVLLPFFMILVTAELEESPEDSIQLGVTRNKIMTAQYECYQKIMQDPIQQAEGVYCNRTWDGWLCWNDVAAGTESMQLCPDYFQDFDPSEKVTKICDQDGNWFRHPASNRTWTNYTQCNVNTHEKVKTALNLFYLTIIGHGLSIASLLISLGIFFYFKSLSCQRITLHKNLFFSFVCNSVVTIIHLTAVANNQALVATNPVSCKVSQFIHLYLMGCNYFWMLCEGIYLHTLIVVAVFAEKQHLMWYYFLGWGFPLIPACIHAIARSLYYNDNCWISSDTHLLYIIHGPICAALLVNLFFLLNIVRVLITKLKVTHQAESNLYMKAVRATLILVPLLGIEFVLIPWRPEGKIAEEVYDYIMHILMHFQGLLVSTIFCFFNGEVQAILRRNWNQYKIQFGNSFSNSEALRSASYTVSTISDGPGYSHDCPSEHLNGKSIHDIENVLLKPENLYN

Compound	IC50 [µM]
CC(C)[C@H](NC(=O)[C@H](CC(=O)O)NC(=O)[C@@H](NC(=O)[C@@H]1CCCN1C(=O)[C@@H](NC(=O)[C@@H](N)Cc1ccccc1)C(C)C)[C@@H](C)O)C(=O)NCC(=O)N1CCCC[C@H]1C(=O)N[C@@H](Cc1ccccc1)C(=O)N[C@@H](C)C(=O)N[C@@H](Cc1ccccc1)C(=O)O	0.91
CC(C)[C@H](NC(=O)[C@@H](CC(N)=O)NC(=O)[C@@H](NC(=O)[C@@H]1CCCN1C(=O)[C@@H](NC(=O)[C@@H](N)Cc1ccc(O)cc1)C(C)C)[C@@H](C)O)C(=O)NCC(=O)N[C@@H](CO)C(=O)N[C@@H](CCC(=O)O)C(=O)N[C@@H](C)C(=O)N[C@@H](Cc1ccccc1)C(=O)O	> 100
CC(C)[C@H](NC(=O)[C@H](CC(=O)O)NC(=O)[C@@H](NC(=O)[C@@H]1CCCN1C(=O)[C@@H](NC(=O)[C@@H](N)Cc1ccccc1)C(C)C)[C@@H](C)O)C(=O)NCC(=O)N1CCC[C@H]1C(=O)N[C@@H](Cc1ccccc1)C(=O)N[C@@H](C)C(=O)N[C@@H](Cc1ccccc1)C(=O)O	0.029
CC(C)[C@H](NC(=O)[C@H](CC(=O)O)NC(=O)[C@@H](NC(=O)[C@@H]1CCCN1C(=O)[C@@H](NC(=O)[C@@H](N)Cc1ccccc1)C(C)C)[C@@H](C)O)C(=O)NCC(=O)N1C[C@H](O)C[C@H]1C(=O)N[C@@H](Cc1ccccc1)C(=O)N[C@@H](C)C(=O)N[C@@H](Cc1ccccc1)C(=O)O	0.62
CC(C)[C@H](NC(=O)[C@H](CC(N)=O)NC(=O)[C@@H](NC(=O)[C@@H]1CCCN1C(=O)[C@@H](NC(=O)[C@@H](N)Cc1ccc(O)cc1)C(C)C)[C@@H](C)O)C(=O)NCC(=O)N[C@@H](CO)C(=O)N[C@@H](CCC(=O)O)C(=O)N[C@H](C)C(=O)N[C@@H](Cc1ccccc1)C(=O)O	> 100
CC(C)[C@H](NC(=O)[C@H](CC(N)=O)NC(=O)[C@@H](NC(=O)[C@@H]1CCCN1C(=O)[C@@H](NC(=O)[C@@H](N)Cc1ccc(O)cc1)C(C)C)[C@@H](C)O)C(=O)NCC(=O)N[C@H](CO)C(=O)N[C@@H](CCC(=O)O)C(=O)N[C@@H](C)C(=O)N[C@@H](Cc1ccccc1)C(=O)O	> 100
CC(C)[C@H](NC(=O)[C@H](CC(N)=O)NC(=O)[C@@H](NC(=O)[C@@H]1CCCN1C(=O)[C@@H](NC(=O)[C@H](N)Cc1ccc(O)cc1)C(C)C)[C@@H](C)O)C(=O)NCC(=O)N[C@@H](CO)C(=O)N[C@@H](CCC(=O)O)C(=O)N[C@@H](C)C(=O)N[C@@H](Cc1ccccc1)C(=O)O	80
CC(C)[C@H](NC(=O)[C@H](CC(N)=O)NC(=O)[C@@H](NC(=O)[C@@H]1CCCN1C(=O)[C@@H](NC(=O)[C@@H](N)Cc1ccc(O)cc1)C(C)C)[C@@H](C)O)C(=O)NCC(=O)N[C@@H](CO)C(=O)N[C@@H](CCC(=O)O)C(=O)N[C@@H](C)C(=O)N[C@@H](Cc1ccccc1)C(=O)O	3
CC(C)[C@H](NC(=O)[C@H](CC(=O)O)NC(=O)[C@@H](NC(=O)[C@@H]1CCCN1C(=O)[C@@H](NC(=O)[C@@H](N)Cc1ccccc1)C(C)C)[C@@H](C)O)C(=O)NCC(=O)NC(C)(C)C(=O)N[C@@H](Cc1ccccc1)C(=O)N[C@@H](C)C(=O)N[C@@H](Cc1ccccc1)C(=O)O (H-FVPTDVG[Aib]FAF-OH)	0.17
CC(C)[C@H](NC(=O)[C@H](CC(=O)O)NC(=O)[C@@H](NC(=O)[C@@H]1CCCN1C(=O)[C@@H](NC(=O)[C@@H](N)Cc1ccccc1)C(C)C)[C@@H](C)O)C(=O)NCC(=O)NCC1CC1(C(=O)N[C@@H](Cc1ccccc1)C(=O)N[C@@H](C)C(=O)N[C@@H](Cc1ccccc1)C(=O)O)c1ccccc1 (stereo partly specified) (H-FVPTDVG[X1]FAF-OH)	> 3
CC(C)[C@H](NC(=O)[C@H](CC(=O)O)NC(=O)[C@@H](NC(=O)[C@@H]1CCCN1C(=O)[C@@H](NC(=O)[C@@H](N)Cc1ccccc1)C(C)C)[C@@H](C)O)C(=O)NCC(=O)NCC1CC1C(=O)N[C@@H](Cc1ccccc1)C(=O)N[C@@H](C)C(=O)N[C@@H](Cc1ccccc1)C(=O)O (stereo partly specified) (H-FVPTDVG[X2]FAF-OH)	> 3
CC(C)[C@H](NC(=O)[C@H](CC(N)=O)NC(=O)[C@@H](NC(=O)[C@@H]1C[C@@H](O)CN1C(=O)[C@@H](NC(=O)[C@@H](N)Cc1ccc(O)cc1)C(C)C)[C@@H](C)O)C(=O)NCC(=O)N[C@@H](CO)C(=O)N[C@@H](CCC(=O)O)C(=O)N[C@@H](C)C(=O)N[C@@H](Cc1ccccc1)C(=O)O (H-YV[Hyp]TNVGSEAF-OH)	9
Ac-FVPTDVGAFAF-OH	0.205
Ac-FVPTNVGSEAF-OH	4.5
Ac-PTDVGAFAF-OH	0.49
Ac-VPTDVGAFAF-OH	0.3
H-AVPTNVGSEAF-OH	24
H-FPPTNVGSEAF-OH	3.4
H-FVPPNVGSEAF-OH	> 10
H-FVPTDVGAFAF-OH	0.159
H-FVPTDVGAHAF-OH	0.36

Compound	IC50 [µM]
H-FVPTDVGPEAF-OH	0.47
H-FVPTDVGSEAF-OH	> 3
H-FVPTDVGSQAF-OH	1.2
H-FVPTNPGSEAF-OH	> 10
H-FVPTNVGPEAF-OH	0.28
H-FVPTNVGSEAF-OH	3
H-FVPTNVGSEPF-OH	> 10
H-FVPTNVGSKAF-OH	2.7
H-FVPTNVGSPAF-OH	> 10
H-FVPTNVPSEAF-OH	> 10
H-FVPTPVGSEAF-OH	4.5
H-ILSSTNVGSEAF-OH	10
H-NFVPRSKISPEAF-OH	10
H-NFVPRSKISPQGY-OH	10
H-NFVPTNVGSNTY-OH	10
H-NFVPTNVGSQGY-OH	10
H-NVAPRSKISPEAF-OH	10
H-NVAPTNVGSEAF-OH	10
H-NVAPTNVGSQGY-OH	10
H-PTDVGAFAF-OH	0.22
H-VPTDVGAFAF-OH	0.2

Compound	IC50 [µM]
H-YAPTNVGSEAF-OH	8
H-YFPTNVGSEAF-OH	14
H-YPTNVGSEAF-OH	24
H-YTNVGSEAF-OH	18
H-YVFTNVGSEAF-OH	45
H-YVPSNVGSEAF-OH	> 100
H-YVPTAVGSEAF-OH	> 100
H-YVPTDVGSEAF-OH	5
H-YVPTFVGSEAF-OH	70
H-YVPTLVGSEAF-OH	7
H-YVPTNVGAEAF-OH	4
H-YVPTNVGSAAF-OH	> 10
H-YVPTNVGSEAY-OH	32
H-YVPTNVGSEGF-OH	51
H-YVPTNVGSFAF-OH	4.79
H-YVPTNVGSHAF-OH	4.28
H-YVPTNVGSKAF-OH	6.5
H-YVPTNVGSLAF-OH	8.55
H-YVPTNVGSQAF-OH	6.9
H-YVPTQVGSEAF-OH	95

These compounds were tested against Calcitonin gene-related peptide type 1 receptor (Homo sapiens, UniProt Q16602) (assay: as §1).
Procedure, shortened: as §2

Calcitonin gene-related peptide type 1 receptor (Homo sapiens, UniProt Q16602), sequence (Q16602 whole entry): as the sequence (Q16602 whole entry, one chain of several) above

Compound	IC50
CC(C)[C@H](NC(=O)[C@H](CC(N)=O)NC(=O)[C@@H](NC(=O)[C@@H]1CCCN1C(=O)[C@H](NC(=O)[C@@H](N)Cc1ccc(O)cc1)C(C)C)[C@@H](C)O)C(=O)NCC(=O)N[C@@H](CO)C(=O)N[C@@H](CCC(=O)O)C(=O)N[C@@H](C)C(=O)N[C@@H](Cc1ccccc1)C(=O)O	19 µM
CC(C)[C@H](NC(=O)[C@H](CC(N)=O)NC(=O)[C@H](NC(=O)[C@@H]1CCCN1C(=O)[C@@H](NC(=O)[C@@H](N)Cc1ccc(O)cc1)C(C)C)[C@@H](C)O)C(=O)NCC(=O)N[C@@H](CO)C(=O)N[C@@H](CCC(=O)O)C(=O)N[C@@H](C)C(=O)N[C@@H](Cc1ccccc1)C(=O)O	No displacement
CC(C)[C@H](NC(=O)[C@H](CC(N)=O)NC(=O)[C@@H](NC(=O)[C@@H]1CCCN1C(=O)[C@@H](NC(=O)[C@@H](N)Cc1ccc(O)cc1)C(C)C)[C@@H](C)O)C(=O)NCC(=O)N[C@@H](CO)C(=O)N[C@H](CCC(=O)O)C(=O)N[C@@H](C)C(=O)N[C@@H](Cc1ccccc1)C(=O)O	No displacement
CC(C)[C@H](NC(=O)[C@H](CC(N)=O)NC(=O)[C@@H](NC(=O)[C@@H]1CCCN1C(=O)[C@@H](NC(=O)[C@@H](N)Cc1ccc(O)cc1)C(C)C)[C@@H](C)O)C(=O)NCC(=O)N[C@@H](CO)C(=O)N[C@@H](CCC(=O)O)C(=O)N[C@@H](C)C(=O)N[C@H](Cc1ccccc1)C(=O)O	No displacement
CC(C)[C@H](NC(=O)[C@@H](N)Cc1ccc(O)cc1)C(=O)N1CCC[C@H]1C(=O)N[C@H](C(=O)N[C@@H](CC(N)=O)C(=O)N[C@@H](C(=O)NCC(=O)N[C@@H](CO)C(=O)N[C@@H](CCC(=O)O)C(=O)N[C@@H](C)C(=O)N[C@@H](Cc1ccccc1)C(=O)O)C(C)C)[C@@H](C)O	No displacement
CC(C)[C@H](NC(=O)[C@H](CC(=O)O)NC(=O)[C@@H](NC(=O)[C@@H]1CCCN1C(=O)[C@@H](NC(=O)[C@@H](N)Cc1ccccc1)C(C)C)[C@@H](C)O)C(=O)NCC(=O)N1Cc2ccccc2C[C@H]1C(=O)N[C@@H](Cc1ccccc1)C(=O)N[C@@H](C)C(=O)N[C@@H](Cc1ccccc1)C(N)=O (H-FVPTDVG[Tic]FAF-NH2)	0.146 µM
C[C@H](NC(=O)[C@@H](N)Cc1ccc(O)cc1)C(=O)N[C@@H](Cc1ccccc1)C(=O)O (H-Tyr-Ala-Phe-OH)	No displacement
CC(C)[C@H](NC(=O)[C@@H](N)Cc1ccc(O)cc1)C(=O)N1CCC[C@H]1C(=O)O (H-Tyr-Val-Pro-OH)	No displacement
C[C@H](NC(=O)[C@H](CCC(=O)O)NC(=O)[C@@H](N)Cc1ccc(O)cc1)C(=O)N[C@@H](Cc1ccccc1)C(=O)O (H-YEAF-OH)	No displacement
CC(C)[C@H](NC(=O)[C@@H](N)Cc1ccc(O)cc1)C(=O)N1CCC[C@H]1C(=O)N[C@H](C(=O)O)[C@@H](C)O (H-YVPT-OH)	No displacement
H-YGSEAF-OH	No displacement
H-YNVGSEAF-OH	No displacement
H-YSEAF-OH	No displacement
H-YVATNVGSEAF-OH	No displacement
H-YVGSEAF-OH	No displacement
H-YVPANVGSEAF-OH	No displacement
H-YVPFNVGSEAF-OH	No displacement
H-YVPTN-OH	No displacement
H-YVPTNAGSEAF-OH	No displacement
